According to paper PMC2692831 (Chemistry & biology, 2009):

How the values were obtained:
[1] = test system: CFA model of inflammatory pain; experiment: CFA model of inflammatory pain, mechanical allodynia; type: in vivo, rat; details: for effect on mechanical allodynia in rats not treated with PF-3845: SR141716 10 mg/kg, SR144528 30 mg/kg, i.p.
Outline: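 Male Sprague-Dawley rats (200–250 g) received 0.15 ml CFA into the left hind paw plantar surface. On day 5, mechanical paw withdrawal thresholds were taken with von Frey hairs by the Dixon up-down method. Test compound was then given orally (1–30 mg/kg) in 5% N,N-dimethylacetamide/95% (40% 2-hydroxypropyl-β-cyclodextrin in water), and thresholds were re-measured 4 hr post-dose. Naproxen (10 mg/kg p.o.) served as reference. n=8/group; ANOVA, unpaired t-tests.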

FAAH [2] = target: T1, FAAH (Homo sapiens, UniProt O00519); experiment: FAAH inhibition kinetics, enzyme-coupled assay with oleamide as substrate; type: biochemical
T1 sequence (O00519 1-579): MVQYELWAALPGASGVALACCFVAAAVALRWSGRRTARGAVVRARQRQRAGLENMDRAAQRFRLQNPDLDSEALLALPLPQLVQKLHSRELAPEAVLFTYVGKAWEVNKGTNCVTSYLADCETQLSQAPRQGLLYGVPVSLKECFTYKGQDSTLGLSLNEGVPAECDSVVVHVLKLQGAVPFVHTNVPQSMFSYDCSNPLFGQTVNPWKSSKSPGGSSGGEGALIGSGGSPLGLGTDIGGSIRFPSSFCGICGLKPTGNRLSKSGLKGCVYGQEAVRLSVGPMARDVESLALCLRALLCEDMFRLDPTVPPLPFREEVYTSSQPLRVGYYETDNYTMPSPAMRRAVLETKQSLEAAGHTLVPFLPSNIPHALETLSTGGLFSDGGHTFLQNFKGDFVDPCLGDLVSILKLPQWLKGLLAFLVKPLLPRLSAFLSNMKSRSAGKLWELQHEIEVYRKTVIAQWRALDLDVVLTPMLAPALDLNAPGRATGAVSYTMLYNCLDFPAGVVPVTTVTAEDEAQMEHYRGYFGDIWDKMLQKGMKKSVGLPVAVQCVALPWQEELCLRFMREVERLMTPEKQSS

FAAH [3] = target: T1, FAAH; experiment: Inhibitor potency; type: biochemical; details: read-out: kinact/Ki hFAAH
Outline: (§1)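 Purified recombinant FAAH (human, rat, or humanized rat h/rFAAH) in an enzyme-coupled assay with oleamide as substrate. FAAH hydrolysis releases ammonia, which is coupled to stoichiometric NAD+ formation, read continuously. NAD+ production is linear over 40 min without inhibitor. Test compound is added from a DMSO stock. kinact and Ki are derived from progress curves and saturation plots fitted to a covalent inactivation model.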

rFAAH = target: T2, rFAAH (Rattus norvegicus, UniProt P97612); experiment: Inhibitor potency; type: biochemical; details: read-out: kinact/Ki rFAAH
T2 sequence (P97612 1-579): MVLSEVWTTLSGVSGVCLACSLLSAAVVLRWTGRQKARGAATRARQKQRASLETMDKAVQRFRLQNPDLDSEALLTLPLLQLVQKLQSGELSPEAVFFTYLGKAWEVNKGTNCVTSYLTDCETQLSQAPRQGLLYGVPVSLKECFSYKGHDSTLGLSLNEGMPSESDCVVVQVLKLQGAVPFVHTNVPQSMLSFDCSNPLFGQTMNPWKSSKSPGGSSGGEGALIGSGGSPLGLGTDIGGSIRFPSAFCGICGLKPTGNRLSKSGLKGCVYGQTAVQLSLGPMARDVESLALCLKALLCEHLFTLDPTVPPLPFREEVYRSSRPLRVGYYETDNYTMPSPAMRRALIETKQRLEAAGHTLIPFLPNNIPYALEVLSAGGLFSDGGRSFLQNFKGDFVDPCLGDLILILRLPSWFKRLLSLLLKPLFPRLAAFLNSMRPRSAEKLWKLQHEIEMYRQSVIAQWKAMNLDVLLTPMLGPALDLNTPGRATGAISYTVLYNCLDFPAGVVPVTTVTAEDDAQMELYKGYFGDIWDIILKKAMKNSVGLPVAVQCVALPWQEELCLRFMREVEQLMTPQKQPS
Outline: as §1

[4] = target: T3, h/rFAAH ('humanized' rat-FAAH) (Rattus norvegicus, UniProt P97612, A377T/F194Y/I491V/L192F/S435N/V495M); experiment: Inhibitor potency; type: biochemical; details: read-out: kinact/Ki h/rFAAH
T3 sequence (P97612 30-579 L192F/F194Y/A377T/S435N/I491V/V495M limits assumed): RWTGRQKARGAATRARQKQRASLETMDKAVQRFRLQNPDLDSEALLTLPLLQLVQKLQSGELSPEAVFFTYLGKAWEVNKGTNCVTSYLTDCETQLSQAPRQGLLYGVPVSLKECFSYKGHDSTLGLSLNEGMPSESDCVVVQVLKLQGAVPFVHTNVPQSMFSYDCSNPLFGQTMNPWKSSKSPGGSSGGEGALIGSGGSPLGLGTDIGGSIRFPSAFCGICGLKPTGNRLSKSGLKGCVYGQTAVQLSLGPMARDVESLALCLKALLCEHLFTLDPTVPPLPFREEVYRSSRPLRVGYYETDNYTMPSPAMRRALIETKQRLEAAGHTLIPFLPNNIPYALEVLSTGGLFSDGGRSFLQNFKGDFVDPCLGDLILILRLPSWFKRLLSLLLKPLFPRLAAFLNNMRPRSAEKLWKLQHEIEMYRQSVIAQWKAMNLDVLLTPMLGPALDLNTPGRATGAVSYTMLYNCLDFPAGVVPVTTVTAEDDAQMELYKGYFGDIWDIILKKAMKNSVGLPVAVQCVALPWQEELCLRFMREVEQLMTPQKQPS
Outline: as §1

human FAAH-2 = target: T4, human FAAH-2 (Homo sapiens, UniProt Q6GMR7); experiment: Inhibition of FAAH-2; type: biochemical
T4 sequence (Q6GMR7 1-532): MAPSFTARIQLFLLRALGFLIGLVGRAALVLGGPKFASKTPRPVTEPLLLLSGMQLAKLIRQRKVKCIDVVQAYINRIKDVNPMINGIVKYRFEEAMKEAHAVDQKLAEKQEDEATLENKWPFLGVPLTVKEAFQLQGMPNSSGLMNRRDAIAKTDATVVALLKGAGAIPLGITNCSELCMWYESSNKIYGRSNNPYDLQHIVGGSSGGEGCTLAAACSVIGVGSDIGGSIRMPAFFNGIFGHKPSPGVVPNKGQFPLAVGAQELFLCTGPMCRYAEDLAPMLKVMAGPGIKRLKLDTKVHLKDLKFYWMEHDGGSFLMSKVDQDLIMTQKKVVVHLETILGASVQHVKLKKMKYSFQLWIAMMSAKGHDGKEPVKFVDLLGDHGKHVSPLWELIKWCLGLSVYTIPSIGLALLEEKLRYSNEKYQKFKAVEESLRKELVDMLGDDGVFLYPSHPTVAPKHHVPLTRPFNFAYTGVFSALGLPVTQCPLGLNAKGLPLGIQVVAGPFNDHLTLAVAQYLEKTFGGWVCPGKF

FAAH in the brain = target: T5, FAAH in the brain (Mus musculus, UniProt O08914); experiment: Competitive ABPP with FP-rhodamine, brain of treated mice; type: in vivo; details: for inactivation of FAAH in the brain: time course 1 to 24 hrs
T5 sequence (O08914 1-579): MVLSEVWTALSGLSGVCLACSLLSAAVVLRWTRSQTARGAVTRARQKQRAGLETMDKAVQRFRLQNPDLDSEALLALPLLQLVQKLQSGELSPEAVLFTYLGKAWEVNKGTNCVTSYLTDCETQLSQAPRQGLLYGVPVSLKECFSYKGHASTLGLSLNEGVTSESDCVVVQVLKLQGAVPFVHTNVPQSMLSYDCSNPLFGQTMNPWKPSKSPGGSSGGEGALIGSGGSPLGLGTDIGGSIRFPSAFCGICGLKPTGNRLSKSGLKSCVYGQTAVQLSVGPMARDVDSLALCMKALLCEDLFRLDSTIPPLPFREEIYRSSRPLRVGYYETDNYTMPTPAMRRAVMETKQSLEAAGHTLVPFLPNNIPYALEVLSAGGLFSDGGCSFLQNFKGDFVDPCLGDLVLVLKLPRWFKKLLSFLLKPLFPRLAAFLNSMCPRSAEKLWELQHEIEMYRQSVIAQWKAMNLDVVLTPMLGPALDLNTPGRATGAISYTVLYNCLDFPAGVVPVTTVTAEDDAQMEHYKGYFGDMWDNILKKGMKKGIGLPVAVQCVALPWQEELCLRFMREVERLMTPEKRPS

[5] = test system: brain and liver levels of AEA, PEA, OEA, 2-AG; experiment: Tissue levels of FAAH substrates; type: in vivo, mice
[6] = test system: FAAH activity and NAEs in brain, blood leukocytes/plasma, liver; experiment: FAAH activity and NAE levels in tissues and blood of treated rats; type: in vivo, rat; details: 4 hr
[7] = test system: brain and liver proteomes; experiment: CC-ABPP of in vivo protein targets of alkyne analogues; details: 10 mg/kg, i.p., 2 hr, FAAH(+/+) and (-/-) mice
Outline: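 Alkyne-tagged test compound given i.p. at 10 mg/kg to FAAH(+/+) and FAAH(-/-) mice; vehicle-treated mice of both genotypes served as controls. After 2 hr, mice were sacrificed and brain and liver proteomes collected. Proteomes were conjugated to a rhodamine-azide tag under click-chemistry conditions and resolved by gel with in-gel fluorescence scanning. FAAH was assigned as the 60 kDa band missing in FAAH(-/-) mice.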

[8] = test system: liver serine hydrolases (carboxylesterases); experiment: Competitive ABPP with FP-rhodamine, liver of treated mice; type: in vivo; details: 10 mg/kg, i.p., 2 hr

## Cc1c(C(=O)NN2CCCCC2)nn(-c2ccc(Cl)cc2Cl)c1-c1ccc(Cl)cc1 [SR141716, reference compound]
[1]
  effect on mechanical allodynia in rats not treated with PF-3845: neither the CB1 nor CB2 antagonist displayed significant effects

## O=C(Nc1cccnc1)N1CCC(Cc2cccc(Oc3ccc(C(F)(F)F)cn3)c2)CC1 [PF-3845]
FAAH [2]
  kinact: 0.0033 ± 0.0002 s⁻¹
  kinact/KI: 14300 M⁻¹ s⁻¹
FAAH [2]; PF-3845 versus PF-750 (structure comparison)
  improvement in potency: ~20 fold
FAAH [2]; compared to PF-750 or URB597
  fold higher kinact/Ki value for FAAH: 10-20 fold
FAAH [3]
  kinact/KI: 12600 M⁻¹ s⁻¹
rFAAH
  kinact/KI: 3900 ± 780 M⁻¹ s⁻¹
[4]
  kinact/KI: 13300 M⁻¹ s⁻¹
Human FAAH-2
  IC50: > 10 µM
FAAH in the brain; 10 mg/kg, i.p., mice
  inhibition of other FP-reactive serine hydrolases in brain: none of the other FP-reactive serine hydrolases in this tissue were inhibited
  inactivation of FAAH in the brain: rapid and complete inactivation of FAAH in the brain
FAAH in the brain; mouse, ip, read-out: brain FAAH inhibited at 24 hr
  inhibition at 10 mg/kg: > 75%
[5]; 10 mg/kg, i.p., mice
  levels of 2-AG in brain or liver: did not show changes
[5]; 10 mg/kg, i.p., mice, brain
  elevations in brain levels of AEA (and other NAEs PEA, OEA): > 10 fold
  time NAE elevations maintained at maximal levels (up to): 7 to 12 h
  time of peak elevation in NAEs: ~3 h
[5]; 10 mg/kg, i.p., mice, brain, 24 hrs
  AEA, PEA, OEA levels at 24 hrs post-treatment: significant elevations
[5]; 10 mg/kg, i.p., mice, liver
  AEA, PEA and OEA levels in liver tissue: significant elevations
[5]; FAAH(-/-) mice
  endocannabinoid (AEA or 2-AG) levels in FAAH(-/-) mice: did not alter
[5]; mice
  duration of high AEA elevations: at least 7 hrs
[1]; 1 mg/kg p.o., 4 hr
  efficacy in CFA model at 1 mg/kg: efficacy was not observed
[1]; 10 mg/kg, p.o., 2-8 hrs post-administration
  inhibition of mechanical allodynia, time course 2-8 hrs: significant inhibition of mechanical allodynia at all time points tested
[1]; p.o., 1-30 mg/kg, rats, 4 hr post-dosing
  minimum effective dose (MED), inhibition of mechanical allodynia: 3 mg/kg
[1]; p.o., 10 and 30 mg/kg, versus naproxen 10 mg/kg p.o.
  inhibition of pain responses at 10 and 30 mg/kg: equivalent, if not greater degree than the nonsteroidal anti-inflammatory drug naproxen
[6]; 1 mg/kg p.o.
  blockade of FAAH activity at 1 mg/kg: near-complete blockade of FAAH activity
  elevations in AEA at 1 mg/kg: close to maximal elevations in AEA
[6]; p.o., brain
  increase of OEA and PEA in brain: ~10 fold
[6]; p.o., brain and plasma
  maximal elevation of AEA in brain and plasma: ~10 fold
[6]; p.o., plasma
  increase of OEA and PEA in plasma: ~3 fold

## SR144528 [reference compound]
[1]
  effect on mechanical allodynia in rats not treated with PF-3845: neither the CB1 nor CB2 antagonist displayed significant effects

## C#CCCCCCCCCCNC(=O)Oc1cccc(-c2cccc(C(N)=O)c2)c1 [JP104]
[7]; brain
  proteins labeled in brain (CC-ABPP): selectively reacted with a single protein in mouse brain
[7]; liver
  proteins labeled in liver (CC-ABPP): labeling a number of proteins that were found in both FAAH(+/+) and (-/-) mice

## NC(=O)c1cccc(-c2cccc(OC(=O)NC3CCCCC3)c2)c1 [URB597, cyclohexyl carbamic acid 3′-carbamoyl-biphenyl-3-yl ester, reference compound]
FAAH in the brain; 10 mg/kg, i.p., mice
  inhibition of other FP-reactive serine hydrolases in brain: none of the other FP-reactive serine hydrolases in this tissue were inhibited
  inactivation of FAAH in the brain: rapid and complete inactivation of FAAH in the brain
FAAH in the brain; 10 mg/kg, i.p., mice, 24 hr
  brain FAAH activity at 24 hr: nearly wild type levels of brain FAAH activity
[8]
  blockade of FP-labeling of additional liver serine hydrolases: blocked FP-labeling of several additional liver serine hydrolases
[5]; 10 mg/kg, i.p., mice, brain
  time by which AEA levels return to near-baseline: up to 7 hrs
